Measured values: article PMC6690775 (FEBS letters, 2019)
Read-outs that look alike come from different tables or passages of the source.

Tests used:
[1] = target: T1, mortalin-NBD (Homo sapiens, UniProt P38646); assay: ITC binding of modified ADP analogues to mortalin-NBD; conditions: for ΔΗ: binding enthalpy change; for ΔS: binding entropy change
[2] = target: T2, Hsc70-NBD (Homo sapiens, UniProt P11142); assay: ITC binding of modified ADP analogues to Hsc70-NBD; conditions: for ΔΗ: binding enthalpy change; for ΔS: binding entropy change
[3] = target: T3, Hsp70-NBD (Homo sapiens, UniProt P0DMV8); assay: ITC binding of modified ADP analogues to Hsp70-NBD; conditions: for ΔΗ: binding enthalpy change; for ΔS: binding entropy change
[4] = target: T1, mortalin-NBD; assay: Competitive inhibition of ATPase activity; type: biochemical; conditions: for inhibition of ATP hydrolysis of mortalin-NBD (in words): compared with ADP
Outline: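 Human mortalin-NBD (residues 52–431) was expressed in E. coli Rosetta2(DE3) with a TEV-cleaved His6 tag, then purified by Ni, size-exclusion and Blue columns. Enzyme in binding buffer (HEPES pH 7.8, MgCl2, KCl) was mixed with PNP/MESG and inhibitor at 0–3 mM. ATP was added to 50 μM final, and A360 was read every minute for 60 min at 25 °C, in triplicate, minus no-enzyme control. IC50 came from a one-site logIC50 fit. Kiapp came from a Morrison fit constrained by Et 1 μM, ATP 50 μM and a previously determined KM.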

[5] = target: T2, Hsc70-NBD; assay: Competitive inhibition of ATPase activity; type: biochemical
Outline: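 PNP/MESG coupling (0.2 U, 0.2 μM, 10 min, 25 °C); ATP at 50 μM final started reaction; A360 read each minute for 60 min, 25 °C; triplicates minus no-enzyme control. IC50 from one-site logIC50 fit of fractional activity; Kiapp from Morrison fit constrained by prior KM.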

[6] = target: T3, Hsp70-NBD; assay: Competitive inhibition of ATPase activity; type: biochemical
Outline: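 Human Hsp70-NBD (residues 1–381) was expressed in E. coli Rosetta2(DE3) with a TEV-cleaved His6 tag and purified by Ni, size-exclusion and Blue columns. Phosphate release (EnzChek; PNP 0.2 U, MESG 0.2 μM) was measured with inhibitor at 0–3 mM and ATP 50 μM final. A360 was read each minute for 60 min at 25 °C in triplicate, minus no-enzyme control. IC50 came from a one-site logIC50 fit of fractional activity; Kiapp came from a Morrison fit of V0.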

[7] = target: T1, mortalin-NBD; conditions: previously reported; cited from earlier work
[8] = mortalin-NBD, ITC Kd relative to ADP
[9] = read-out: KIapp, mortalin-NBD 1 μM, ATP 50 μM, 25 °C, Morrison fit

T3 sequence (P0DMV8 1-381): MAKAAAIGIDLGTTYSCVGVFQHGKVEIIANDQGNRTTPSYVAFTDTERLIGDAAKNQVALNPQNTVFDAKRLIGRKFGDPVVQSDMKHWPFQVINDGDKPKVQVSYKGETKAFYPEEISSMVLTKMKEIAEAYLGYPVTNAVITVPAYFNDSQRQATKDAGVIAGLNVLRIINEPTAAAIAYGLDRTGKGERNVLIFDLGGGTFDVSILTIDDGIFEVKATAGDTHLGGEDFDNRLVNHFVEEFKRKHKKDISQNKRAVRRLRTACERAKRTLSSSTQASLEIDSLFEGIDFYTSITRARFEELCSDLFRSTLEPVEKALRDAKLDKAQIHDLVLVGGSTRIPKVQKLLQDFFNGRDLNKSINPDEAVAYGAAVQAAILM
T1 sequence (P38646 52-431): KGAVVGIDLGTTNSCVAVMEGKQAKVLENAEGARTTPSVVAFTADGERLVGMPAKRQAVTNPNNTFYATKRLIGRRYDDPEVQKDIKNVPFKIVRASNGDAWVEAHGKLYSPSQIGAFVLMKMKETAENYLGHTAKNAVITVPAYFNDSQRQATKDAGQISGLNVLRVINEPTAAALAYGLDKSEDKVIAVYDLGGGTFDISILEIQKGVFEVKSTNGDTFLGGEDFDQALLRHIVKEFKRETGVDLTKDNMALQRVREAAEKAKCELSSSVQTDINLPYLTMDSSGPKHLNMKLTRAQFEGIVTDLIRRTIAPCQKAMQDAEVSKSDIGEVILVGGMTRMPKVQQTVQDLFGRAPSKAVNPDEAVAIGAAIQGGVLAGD
T2 sequence (P11142 1-385): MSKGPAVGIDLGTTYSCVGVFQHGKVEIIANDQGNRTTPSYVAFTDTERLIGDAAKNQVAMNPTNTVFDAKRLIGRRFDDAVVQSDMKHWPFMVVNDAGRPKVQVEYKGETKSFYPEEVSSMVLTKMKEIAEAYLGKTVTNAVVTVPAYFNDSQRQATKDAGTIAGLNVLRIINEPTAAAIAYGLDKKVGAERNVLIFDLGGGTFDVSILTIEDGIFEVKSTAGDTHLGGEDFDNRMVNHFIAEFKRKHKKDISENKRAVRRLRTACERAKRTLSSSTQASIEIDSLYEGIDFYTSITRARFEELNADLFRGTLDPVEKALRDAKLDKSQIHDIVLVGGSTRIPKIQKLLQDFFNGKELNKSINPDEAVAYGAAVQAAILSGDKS

Compound	Kd [2] [µM]	ΔΗ ([2]; ITC, 25 °C, Hsc70-NBD) [kcal/mol]	ΔS ([2]; ITC, 25 °C, Hsc70-NBD) [J/mol·K]	Kd [3] [µM]	ΔΗ ([3]; ITC, 25 °C, Hsp70-NBD) [kcal/mol]	ΔS ([3]; ITC, 25 °C, Hsp70-NBD) [J/mol·K]	IC50 [5] [µM]	Ki [5] [µM]	IC50 [6] [µM]	Ki [6] [µM]	Kd [1] [µM]	ΔΗ ([1]; ITC, 25 °C, mortalin-NBD) [kcal/mol]	ΔS ([1]; ITC, 25 °C, mortalin-NBD) [J/mol·K]	IC50 [4] [µM]	Ki [4] [µM]	inhibition of ATP hydrolysis of mortalin-NBD (in words) [4]	affinity tighter than ADP [1, 8]	also measured
O=P(O)(O)OP(=O)(O)OC[C@H]1O[C@@H](n2cnc3c(NC4CCCCC4)ncnc32)[C@H](O)[C@@H]1O [6-cHe ADP, N6-cyclohexyladenosine-5’-diphosphate]	0.357	-6.006 ± 0.562	37.74 ± 7.36	0.199	-4.967 ± 0.146	57.67 ± 0.64	2230	622 ± 183	2490	1240 ± 164	14.1	-5.28 ± 0.0693	18.84 ± 0.87	1600	733 ± 82.1	weakest inhibition	–	–
O=P(O)(O)OP(=O)(O)OC[C@H]1O[C@@H](n2cnc3c(NCCc4ccccc4)ncnc32)[C@H](O)[C@@H]1O [6-PheEt ADP, N6-(2-phenylethyl)adenosine-5’-diphosphate]	0.237	-4.316 ± 0.022	65.31 ± 1.22	0.143	-10.8 ± 0.208	−22.97 ± 3.25	2100	445 ± 101	3120	1160 ± 189	4.19	-8.1 ± 0.495	−10.4 ± 5.17	173	97.3 ± 9.96	more effectively compared to ADP	~ 1.25 fold	–
Nc1ncnc2c1ncn2[C@@H]1O[C@H](COP(=O)(O)OP(=O)(O)O)[C@@H](O)[C@H]1O [ADP, reference compound]	–	-7.359 ± 0.022	34.19 ± 1.55	–	-5.731 ± 0.203	60.54 ± 3.65	–	–	–	–	–	-6.52 ± 0.308	9.36 ± 4.48	–	–	–	–	Kd ([2]; ITC, 25 °C, Hsc70-NBD): 0.0665 µM; Kd ([3]; ITC, 25 °C, Hsp70-NBD): 0.0435 µM; Ki [4, 9]: 353 ± 36.2 µM; log IC50 ([5]; Hsc70-NBD, ATP 50 μM, one-site logIC50 fit): 2.734 ± 0.117; Ki ([5]; read-out: KIapp, Hsc70-NBD, ATP 50 μM, Morrison fit, ~ denotes ambiguous data): 239 ± 32.2 µM; log IC50 ([6]; Hsp70-NBD, ATP 50 μM, one-site logIC50 fit): 2.697 ± 0.091; Ki ([6]; read-out: KIapp, Hsp70-NBD, ATP 50 μM, Morrison fit, ~ denotes ambiguous data): 440 ± 47.8 µM; Kd [7]: 5.3 ± 0.106 µM
CSc1nc(N)c2ncn([C@@H]3O[C@H](COP(=O)(O)OP(=O)(O)O)[C@@H](O)[C@H]3O)c2n1 [2-MeS ADP, 2-methylthio-adenosine-5’-diphosphate]	–	–	–	–	–	–	–	–	–	–	9.81	-2.96 ± 0.865	54.5 ± 16.5	902	523 ± 98.3	–	–	decrease in affinity compared to ADP [1, 8]: ~2 fold; binding to Hsc70-NBD (in words) ([2]; ITC): did not yield data that could be fitted; binding to Hsp70-NBD (in words) ([3]; ITC): did not yield data that could be fitted; inhibition of Hsc70-NBD (in words) [5]: no reliably demonstrable inhibition; inhibition of Hsp70-NBD (in words) [6]: no reliably demonstrable inhibition
Nc1nc(Cl)nc2c1ncn2[C@@H]1O[C@H](COP(=O)(O)OP(=O)(O)O)[C@@H](O)[C@H]1O [2-Cl ADP]	–	–	–	–	–	–	–	–	–	–	–	-4.54 ± 0.172	45.4 ± 3.04	–	–	more effectively compared to ADP	~ 3 fold	Kd ([1]; ITC, 25 °C, mortalin-NBD): 1.77 µM; binding to Hsc70-NBD (in words) ([2]; ITC): did not yield data that could be fitted; binding to Hsp70-NBD (in words) ([3]; ITC): did not yield data that could be fitted; Ki [4, 9]: 45.1 ± 2.42 µM; inhibition of Hsc70-NBD (in words) [5]: no reliably demonstrable inhibition; inhibition of Hsp70-NBD (in words) [6]: no reliably demonstrable inhibition

More lines, main results first:

Kd [2] [µM]	ΔΗ ([2]; ITC, 25 °C, Hsc70-NBD) [kcal/mol]	ΔS ([2]; ITC, 25 °C, Hsc70-NBD) [J/mol·K]	Kd [3] [µM]	ΔΗ ([3]; ITC, 25 °C, Hsp70-NBD) [kcal/mol]	ΔS ([3]; ITC, 25 °C, Hsp70-NBD) [J/mol·K]	IC50 [5] [µM]	Ki [5] [µM]	IC50 [6] [µM]	Ki [6] [µM]	Compound	Kd [1] [µM]	ΔΗ ([1]; ITC, 25 °C, mortalin-NBD) [kcal/mol]	ΔS ([1]; ITC, 25 °C, mortalin-NBD) [J/mol·K]	IC50 [4] [µM]	Ki [4] [µM]	inhibition of ATP hydrolysis of mortalin-NBD (in words) [4]	affinity tighter than ADP [1, 8]	also measured
3.35	-10.22 ± 0.906	−41.10 ± 12.94	0.252	-4.787 ± 0.225	58.44 ± 3.96	8040	682 ± 179	1870	1300 ± 148	Cc1cccc(CNc2ncnc3c2ncn3[C@@H]2O[C@H](COP(=O)(O)OP(=O)(O)O)[C@@H](O)[C@H]2O)c1 [6-(3-MeBn) ADP, N6-(3-methylbenzyl)adenosine-5’-diphosphate]	11.4	-3.13 ± 0.0545	50.2 ± 1.73	1430	675 ± 99.4	–	–	–
0.159	-4.077 ± 0.0645	72.13 ± 2.77	2.16	-3.941 ± 1.02	53.04 ± 14.20	1470	295 ± 67.2	2330	1610 ± 137	O=P(O)(O)OP(=O)(O)OC[C@H]1O[C@@H](n2cnc3c(NCc4ccccc4)ncnc32)[C@H](O)[C@@H]1O [6-Bn ADP, N6-benzyladenosine-5’-diphosphate]	3.52	-2.99 ± 0.839	61.8 ± 12.1	119	86.5 ± 10.3	more effectively compared to ADP	~ 1.5 fold	–
8.7	-5.457 ± 0.514	19.22 ± 5.06	4.27	-2.395 ± 0.562	68.77 ± 8.28	6780	723 ± 179	3240	1860 ± 172	O=P(O)(O)OP(=O)(O)OC[C@H]1O[C@@H](n2cnc3c(NCc4ccco4)ncnc32)[C@H](O)[C@@H]1O [6-Fu ADP, N6-furfuryladenosine-5’-diphosphate]	5.84	-5.04 ± 0.277	28.7 ± 6.85	558	565 ± 49.6	–	–	–
